Only some compounds are listed: those with a hit (about 2.3% of all), similar ones and a draw of the others.
Rpn11 inh: inhibitors of human proteasome Rpn11; O00487; human 26S proteasome, Ub4-pepOG fluorescence polarization; 20S core pre-blocked with epoxomicin; inhibition, % at 20 µM; 0.59% of 360,000 active; AID 588493;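 active means inhibition at 20 µM, scaled to each plate's controls, above about 33%, limit read from the data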
SUMO1 PPI mod: alters human SUMO1 binding to SIM partners | P63165 | SUMO1 binding to a labelled peptide, TR-FRET, 1 h | inhibition, % at 20 µM | 0.33% of 360,000 active | AID 602429; in the data active means inhibition above about 37%
Scp1 inh: blocks human Scp-1 phosphatase activity. Recombinant Scp1, phosphopeptide, malachite green phosphate absorbance. inhibition, % at 20 µM. 0.88% of 340,000 active;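 active means inhibition above about 50% at 20 µM, limit read from the data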;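 further: plate controls were DMSO wells with enzyme for no effect and wells lacking enzyme for full effect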
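Material – SCP-1 phosphatase catalytic domain, residues 76-261 · Buffer or medium – Acidic Tris acetate buffer with magnesium and detergent · Also added – Phospho 17-mer peptide substrate · Compound – single 20 µM dose, 1% DMSO · Times – 45 min room-temperature reaction, 5 min colour, 30 min stabiliser · Technique – Phosphate-binding colour reagent, absorbance read at 630 nm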
STEP inh: STEP (human) phosphatase inhibition; AID 588621; recombinant STEP, OMFP fluorogenic substrate, fluorescence; inhibition, % at 20 µM; P54829; 0.25% of 360,000 active;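 active means inhibition at 20 µM, scaled per plate between control wells, above about 37%, limit read from the data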;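 further: 0% = DMSO with enzyme and substrate and 100% = substrate only without enzyme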
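System: isolated STEP enzyme; schedule: 20 min enzyme reaction at room temperature, protected from light; medium: Bis-Tris buffer pH 6.0, 2.5 mM DTT, 0.005% Tween 20; signal: fluorescence, 480/540 nm; dosing: single compound dose of 20 µM, 1% DMSO final; also added: OMFP substrate, 25 µM final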
DNMT1 inh: DNMT1 (human) enzyme inhibition | P26358 | DNMT1 molecular beacon, Hinp1I cleavage, fluorescence | inhibition (reported as % activation of signal), % at 10 µM | 0.83% of 360,000 active | AID 588458; in the data active means inhibition above about 50%
LMPTP inh: blocks human LMPTP phosphatase | P24666 | recombinant LMPTP-A, OMFP fluorogenic substrate, fluorescence intensity | inhibition, % at 20 µM | 0.22% of 360,000 active | AID 651560;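 active means compounds that cut the enzyme signal by at least half of the control window in the single-dose screen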;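 further: plate controls were DMSO wells with enzyme plus substrate for no effect and substrate without enzyme for full effect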
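material = LMPTP-A | quantity = 0.625 nM enzyme | reagent = OMFP substrate, 400 µM final | buffer or medium = Bis-Tris pH 6.0, DTT, detergent | detection = endpoint fluorescence intensity from OMFP dephosphorylation | dosing = single 20 µM dose | read-out basis = % inhibition relative to no-enzyme and uninhibited control wells | control set = no-enzyme and uninhibited controls | timing = 50 min at room temperature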
Rpn11 inh conf: confirmation of human proteasome Rpn11 inhibitors; shares compounds with Rpn11 inh; purified human 26S proteasome, Ub4-pepOG fluorescence polarization; proteasome pretreated with epoxomicin; 29% of 1,900 active; inhibition, % at 20 µM
MMP-2 inh: blocks human MMP-2, flagging nonselective RPN11 hits. shares compounds with Rpn11 inh. recombinant MMP-2, FRET peptide cleavage fluorescence. inhibition, % at 20 µM. 4% of 1,900 active;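 further: human MMP-2 activated beforehand with APMA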
Target sequence (P08253 whole entry, looked up): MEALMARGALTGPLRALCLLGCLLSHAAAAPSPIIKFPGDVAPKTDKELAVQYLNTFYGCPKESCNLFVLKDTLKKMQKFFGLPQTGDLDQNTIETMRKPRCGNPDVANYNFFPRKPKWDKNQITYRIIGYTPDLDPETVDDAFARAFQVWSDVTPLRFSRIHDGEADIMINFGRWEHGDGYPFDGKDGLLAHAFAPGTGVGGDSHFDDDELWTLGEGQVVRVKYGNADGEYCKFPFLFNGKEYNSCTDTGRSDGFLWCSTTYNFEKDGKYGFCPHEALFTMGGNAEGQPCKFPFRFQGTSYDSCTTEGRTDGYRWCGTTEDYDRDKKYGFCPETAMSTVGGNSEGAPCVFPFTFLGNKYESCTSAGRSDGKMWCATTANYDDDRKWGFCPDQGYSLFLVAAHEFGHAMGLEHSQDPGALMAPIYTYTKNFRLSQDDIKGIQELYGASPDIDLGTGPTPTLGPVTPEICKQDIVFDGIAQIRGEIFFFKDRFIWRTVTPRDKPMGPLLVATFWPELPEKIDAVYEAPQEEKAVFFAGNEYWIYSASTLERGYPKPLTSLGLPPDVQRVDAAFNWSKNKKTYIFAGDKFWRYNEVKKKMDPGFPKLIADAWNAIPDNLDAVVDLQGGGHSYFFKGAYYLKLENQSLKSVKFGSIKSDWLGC
Thrombin FP: thrombin (bovine) inhibition counter-screen. inhibition, % at 20 µM. shares compounds with Rpn11 inh. bovine thrombin cleavage of Ub4-pepOG, fluorescence polarization. 13% of 1,900 active. AID 602333;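 active means mean inhibition at least 40% at 20 µM, or signal 3 deviations below plate average, so some actives read negative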;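 further: plate controls were thrombin with DMSO for no effect and buffer wells lacking thrombin for full effect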
* = called active by the depositor; / = no result shown; + = active, no number; ! = not confirmed by another sample. Unless noted, no stated cut-off is given here; in the data, active means inhibition above about 40%; inactive means the rest.

SMILES	Rpn11 inh	SUMO1 PPI mod	Scp1 inh	STEP inh	DNMT1 inh	LMPTP inh	Rpn11 inh conf	MMP-2 inh	Thrombin FP
COc1ccc(N2C(=O)CCC(C(=O)Nc3cccc(C)n3)C2c2ccc(OC)c(OC)c2)cc1 (centres undefined)	+	0	-1	4	-2	-1	-11	-36	-8
O=C1NC(c2ccccc2)N=C2Oc3ccccc3C=C12 (centres undefined)	10	-17	-3	4	8	1	/	/	/
O=C(C[n+]1ccc(C(=O)N/N=C/c2ccc(O)cc2)cc1)c1ccccc1	104*	-12	-4	-2	-2	3	0	13	-14
O=C(COC(=O)c1ccc2c(c1)OCCO2)NC1CCCCC1	8	0	-10	-1	-2	-1	/	/	/
COC(=O)c1ccc(Oc2nc(C(N)=O)cc(-c3ccccc3)n2)cc1	68*	-1	-5	0	1	2	35	1	-6
C[C@H](CO)N1C[C@H](C)[C@@H](CN(C)C(=O)Nc2cccc(F)c2)Oc2ncc(Br)cc2C1=O	79*	0	/	1	-3	-1	8	-20	0
CN1CCN(c2ccc(CNC(=O)c3ccc(-c4cnn(C)c4)c4ccoc34)cc2)CC1	-7	11	/	3	0	5	/	/	/
COc1cc(/C=C2\SC(=S)N(NC(=O)c3ccncc3)C2=O)ccc1O	103*	-13	-14	-5	-3	1	73*	29	65*
Cc1ccc(-n2nc3c(N4CCC(C(=O)NCCc5ccccc5C)CC4)nnc(C)c3c2C)cc1	22	-29	20	3	-3	18	/	/	/
CCc1ccc(C(=O)COC(=O)c2ccc(-c3nnc(-c4ccccc4)o3)cc2)cc1	44*	-2	0	5	45	30	8	5	-13
COC(=O)c1cccc(NC(=O)c2cccnc2C(=O)O)c1C	-2	0	5	1	-4	-1	/	/	/
O=C(Cn1ncc(Cl)c(Cl)c1=O)Nc1ccc2c(c1)OCO2	-15	1	0	-1	47	10	/	/	/
CC1=C(C(=O)c2ccccc2)C(c2ccc(N3CCOCC3)cc2)NC(=O)N1 (centres undefined)	74*	-9	7	-1	-3	0	51*	-18	41*
Cc1cc(=O)n2c(n1)SCOC2	3	3	3	-5	2	-1	/	/	/
N=C1/C(=C\c2ccc(-c3cccc(C(=O)O)c3)o2)C(=O)N=C2SC=C(c3ccccc3)N12	108*	89*	72*	23	90*	80*	149*	27	51*
COc1ccccc1CNC(=O)Cn1cc([N+](=O)[O-])ccc1=O	12	-15	-2	-1	0	-1	/	/	/
CCOC(=O)[C@]12CCCC=C1N(Cc1ccc3c(c1)OCO3)C(=O)[C@H](CC(=O)N1CCCCC1)C2	/	-3	/	/	/	-1	/	/	/
O=C(O)C1CC(Br)C(Br)CC1C(=O)O (centres undefined)	-3	5	/	-2	10	-1	/	/	/
CC(Oc1cccc(Cl)c1)C(=O)Nc1ccncc1 (centres undefined)	-2	2	1	0	1	-2	/	/	/
CC(C)(C)SCCNC(=O)/C=C/c1cccc([N+](=O)[O-])c1	-7	-22	-5	-1	0	-2	/	/	/
CCN(C[C@H]1N[C@@](CC)(C(=O)OC)[C@H]2C(=O)N(C)C(=O)[C@@H]12)C(=O)c1ccccc1	-2	1	-8	-3	-3	-2	/	/	/
CN(C)C(=O)c1cccc(-c2cccc(-c3nc(C(=O)NCc4ccccc4)cc4c3[C@@H](CCO)N(S(=O)C(C)(C)C)C4)c2)c1 (some centres undefined)	2	4	/	0	2	-1	/	/	/
NC(=O)CC(NC(=O)Cc1cccc2ccccc12)c1ccc(N2CCN(c3ccc(F)cc3)CC2)c([N+](=O)[O-])c1 (centres undefined)	-3	-3	-2	4	23	0	/	/	/
Cc1ccc(C)n1-c1ccc(C(=O)/C=C/N(C)C)cc1	50*	-2	4	0	-8	2	8	-53	-2
Cc1ccccc1C(OCC(O)CN1CCN(CCO)CC1)c1ccccc1 (centres undefined)	1	1	8	-1	1	-1	/	/	/
SMILES	Rpn11 inh	SUMO1 PPI mod	Scp1 inh	STEP inh	DNMT1 inh	LMPTP inh	Rpn11 inh conf	MMP-2 inh	Thrombin FP
Cc1cc(C(=O)COC(=O)c2ccc(NC(=O)CC#N)cc2)c(C)n1CCc1ccc(F)cc1	53*	1	-17	-1	-18	4	23	-19	17
CCOc1ccc(CCNC(=O)Cn2c(=O)c3cccn3c3cccnc32)cc1	42*	4	-3	3	-1	0	2	-11	-5
O=C(COC(=O)CNS(=O)(=O)c1ccc(F)c(F)c1F)Nc1ccc(OC(F)F)cc1	-8	13	-13	-3	-13	0	/	/	/
O=C(Nc1cccc(C(F)(F)F)c1)c1cc2ncc(Br)cn2n1	3	1	7	32	11	10	/	/	/
CN1/C(=C\C=N\NC(=O)c2ccc(O)cc2)C(C)(C)c2ccccc21	72*	-12	-14	-2	-13	-1	38	-31	7
CCOCCCn1c(=NC(C)=O)c(C#N)cc2c(=O)n3ccccc3nc21	-6	-19	2	4	13	3	/	/	/
COc1ccc(/C=C2\SC(=S)N(CCCC(=O)Nc3ccccc3C(=O)O)C2=O)cc1OC	48*	-8	-11	-1	-2	2	88*	-30	81*
COc1ccc(CC(=O)NCc2ccc(Cl)cc2)cc1S(=O)(=O)N1CCOCC1	-3	13	-6	-4	0	-1	/	/	/
COc1cc(/C=C2\SC(=S)N(NC(=O)c3ccccc3OC)C2=O)ccc1O	75*	-33	-15	0	-2	3	19	12	-1
